The text below walks through data of ChEMBL document CHEMBL1134044, “Beneficial effects of different flavonoids, on functional recovery after ischemia and reperfusion in isolated rat heart” (2001).

Holding throughout (format): functional, Muscle tissue
The species named for experiment [1] is Rattus norvegicus. Description: Effect of compound on Glutathione peroxidase measured as disappearance of NADPH in isolated rat heart muscle subjected to global ischemia. In a few lines: (§1)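 Isolated rat hearts: 10 min initial perfusion, then 15 min recirculating Krebs with drug (diluted from 10⁻² M DMSO stock; final DMSO 0.01% v/v, matched in controls), 30 min global ischemia, then 30 min reperfusion with the same regime. Hearts were homogenized and frozen in liquid nitrogen. Enzymes were assayed in the centrifuged supernatant, normalized […]; mean ± S.D.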

The species named for experiment [2] is Rattus norvegicus. Briefly: Effect of compound on catalase measured as disappearance of H2O2 in isolated rat heart muscle subjected to global ischemia. In a few lines:
as §1

The species named for experiment [3] is Rattus norvegicus. Description: Superoxide dismutase activity measured as inhibition of Cytochrome C reduction by 50% in isolated rat heart muscle subjected to global ischemia. In a few lines: as §1

Regarding `C[C@@H]1O[C@@H](OC[C@H]2O[C@@H](Oc3c(-c4ccc(O)c(O)c4)oc4cc(O)cc(O)c4c3=O)[C@H](O)[C@@H](O)[C@@H]2O)[C@H](O)[C@H](O)[C@H]1O` [RUTIN], the Activity in the experiment listed under Rattus norvegicus [1] is listed as 1829 U (mg of protein)-1; in the experiment filed under Rattus norvegicus [2], 21 U (mg of protein)-1; in the experiment listed under Rattus norvegicus [3], 9077 U (mg of protein)-1.
In the case of `CC(C)(C)c1cc(-c2cc(=O)c3ccc(O)cc3o2)cc(C(C)(C)C)c1O`, the Activity is reported as 1982 U (mg of protein)-1 in the experiment listed under Rattus norvegicus [1], 21 U (mg of protein)-1 in the experiment listed under Rattus norvegicus [2] and 8433 U (mg of protein)-1 in the experiment filed under Rattus norvegicus [3].
`Oc1ncnc2[nH]ncc12` [ALLOPURINOL]: the Activity is reported as 1912 U (mg of protein)-1 in the experiment listed under Rattus norvegicus [1], 21 U (mg of protein)-1 in the experiment listed under Rattus norvegicus [2] and 9800 U (mg of protein)-1 in the experiment listed under Rattus norvegicus [3].
The corresponding values for `CC(C)(C)c1cc(/C=C2\C(=O)c3ccc(O)cc3OC2c2cc(C(C)(C)C)c(O)c(C(C)(C)C)c2)cc(C(C)(C)C)c1O` (stereo not drawn) are 1906 U (mg of protein)-1, 21 U (mg of protein)-1 and 8935 U (mg of protein)-1.
The corresponding values for `Cc1cc(C(C)(C)C)c(O)c(C(C)(C)C)c1` [BUTYLATED HYDROXYTOLUENE] are 1803 U (mg of protein)-1, 20 U (mg of protein)-1 and 9636 U (mg of protein)-1.
On the same counts, the results for `CC(C)(C)c1cc(/C=C/C(=O)c2ccc(O)cc2O)cc(C(C)(C)C)c1O` are 1879 U (mg of protein)-1, 20 U (mg of protein)-1 and 8740 U (mg of protein)-1.
